Bioassay records deposited in PubChem BioAssay by The Scripps Research Institute Molecular Screening Center.
LEDGF integ inh = blocks HIV-1 LEDGF/p75-dependent DNA integration | TR-FRET IN-LEDGF/p75 DNA integration, Eu/Cy5 | inhibition, % at 3.7 µM | 370,000 compounds, 0.64% hits | AID 743269;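 active = inhibition above the screen-wide mean plus 3 SD, cut at about 13% in these data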;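 also: signal is the Cy5 over europium emission ratio at 671 and 618 nm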
PRMT1 inh = blocks human protein arginine methyltransferase 1; Q99873; recombinant PRMT1, activity-based probe fluorescence polarization; inhibition, % at 2.79 µM; 370,000 compounds, 1.3% hits; AID 652257;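 active = inhibition above about 21% made by adding two undisclosed values, limit read from the data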
Target sequence (Q99873 whole entry, looked up): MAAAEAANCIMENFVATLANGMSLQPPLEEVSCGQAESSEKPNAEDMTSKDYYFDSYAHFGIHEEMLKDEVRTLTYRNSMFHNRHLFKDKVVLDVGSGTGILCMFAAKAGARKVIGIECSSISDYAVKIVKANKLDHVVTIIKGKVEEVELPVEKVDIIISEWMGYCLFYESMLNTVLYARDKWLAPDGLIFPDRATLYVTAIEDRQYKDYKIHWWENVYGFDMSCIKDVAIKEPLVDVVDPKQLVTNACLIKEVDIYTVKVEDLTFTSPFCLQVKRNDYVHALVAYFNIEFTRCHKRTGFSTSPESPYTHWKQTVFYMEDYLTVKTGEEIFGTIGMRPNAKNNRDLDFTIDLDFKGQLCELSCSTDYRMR
RBBP9 inhibitor = inhibitors of human serine hydrolase RBBP9 | O75884 | recombinant RBBP9, FP-Rh probe fluorescence polarization | inhibition, % at 7.94 µM | 220,000 compounds, 0.2% hits | AID 1515;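 active = inhibition above the campaign mean of all tested compounds plus 3 SD, cut at about 14% in these data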
Target sequence (O75884 whole entry, looked up): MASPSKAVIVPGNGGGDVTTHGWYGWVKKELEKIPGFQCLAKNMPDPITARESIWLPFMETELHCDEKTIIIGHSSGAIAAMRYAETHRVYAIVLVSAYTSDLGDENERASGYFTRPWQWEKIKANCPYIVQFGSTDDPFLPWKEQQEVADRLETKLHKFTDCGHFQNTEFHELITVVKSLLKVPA
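System: RBBP9 protein / Buffer or medium: Tris/NaCl buffer pH 8.0 with 0.1% Pluronic / Probe or stimulus: Serine-hydrolase probe FP-Rh, 375 nM pre-mixing / Dosing: 7.94 µM single dose, 0.794% DMSO / Times: enzyme-compound preincubation 30 min, then probe labeling 45 min, 25 °C / Technique: fluorescence polarization (mP), excitation 525 nm, emission 598 nm / Replication: singlicate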
ABHD5-PLIN5 inh = ABHD5-PLIN5 protein interaction inhibition; Split G. princeps luciferase complementation, luminescence, 4 h; inhibition, % at 4 µM; Q00G26+Q8WTS1; 360,000 compounds, 0.78% hits; AID 602281;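 active = inhibition above the mean inhibition across every tested compound plus 3 SD, cut at about 22% in these data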
UHRF1 MBD2 ctr = blocks human UHRF1 binding to methylated DNA; UHRF1 binding to methylated oligo, TR-FRET; Q96T88; 370,000 compounds, 0.75% hits; AID 687016; inhibition, % at 4.4 µM;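 also: UHRF1 SRA domain binding a hemimethylated CpG hairpin DNA probe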
MBD2 inh = MBD2-methylated oligo binding inhibition; Q9UBB5; TR-FRET, MBD2 binding to methylated oligonucleotide; inhibition, % at 4.4 µM; 370,000 compounds, 0.31% hits; in the data active = inhibition above about 13%
PRMT1 inh conf = PRMT1 (human) inhibition, FP confirmation | shares compounds with PRMT1 inh | recombinant His-PRMT1, activity-based probe fluorescence polarization | inhibition, % at 2.79 µM | 3,300 compounds, 42% hits | AID 687036;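 active = mean inhibition across replicates above the hit cutoff derived for the earlier primary screen, cut at about 22% in these data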
UHRF1 DNA bind = inhibits human UHRF1 binding to methylated oligonucleotide, MBD2 counter-screen; shares compounds with MBD2 inh; TR-FRET; inhibition, % at 4.4 µM; 1,000 compounds, 25% hits; AID 720530;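 also: UHRF1 SRA domain binding a labeled hemimethylated CpG hairpin DNA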
MBD2 confirm = MBD2-DBD methyl-DNA binding inhibition, TR-FRET confirmation; 1,000 compounds, 26% hits; TR-FRET MBD2-DBD binding to methylated oligonucleotide; inhibition, % at 4.4 µM; shares compounds with MBD2 inh; in the data active = inhibition above about 14%
Each line names hits and unclear results; the compound was inactive in the other large screens (follow-up assays come after a bar, where shown). This is a sample that favours compounds with a hit; in the whole collection about 3.1% have one here. Rule as the data show it, unless noted: active = inhibition above about 21%; inactive = the rest.

Clc1ccc(-n2c(Cc3cccs3)nnc2SC/C=C/c2ccccc2)cc1	none (no result: RBBP9 inhibitor, ABHD5-PLIN5 inh)
COc1cccc(-c2cccc(NC(=O)C3CCN(Cc4nccs4)CC3)c2)c1	none (no result: RBBP9 inhibitor)
CN(C)c1ccc(CNc2nc(-c3ccccc3)nn2S(C)(=O)=O)cc1	none
CCN1CCN(C(=S)c2ccc(Cl)cc2)CC1	PRMT1 inh 85 | PRMT1 inh conf 90
CCOC(=O)c1c(C)[nH]c(C)c1S(=O)(=O)NCCCN1CCOCC1	none (no result: RBBP9 inhibitor)
O=C(CCS(=O)(=O)c1ccccc1)Nc1cc(Cl)ccc1F	none (no result: RBBP9 inhibitor, ABHD5-PLIN5 inh)
C=CCN(CC=C)C[C@@H]1CSCCS(=O)(=O)N1	none (no result: RBBP9 inhibitor, ABHD5-PLIN5 inh)
CCCCOCCCNC(=O)C[C@@H]1C[C@]2(C(=O)OCC)CCC3=C2N(CCC3)C1=O	none (no result: RBBP9 inhibitor, ABHD5-PLIN5 inh)
COC(=O)C1CN(Cc2cn(CCC3OCCO3)nn2)CCS(=O)(=O)N1Cc1ccc(F)cc1 (stereo not drawn)	none (no result: RBBP9 inhibitor, ABHD5-PLIN5 inh)
COC(=O)C1=C(C)N(C)C(=NCc2ccccc2)NC1c1ccccc1C(F)(F)F (stereo not drawn)	none (no result: RBBP9 inhibitor, ABHD5-PLIN5 inh)
CCc1[nH]c(=O)[nH]c1C(C)S(=O)(=O)c1ccc(C)cc1 (stereo not drawn)	PRMT1 inh 43 | PRMT1 inh conf 34
Cc1cc2c(nc1C)CCCN2S(=O)(=O)c1c(C)noc1C	none (no result: RBBP9 inhibitor, ABHD5-PLIN5 inh)
C=CC[C@H]1c2ccccc2[C@H]2N3N=Cc4ccccc4[C@H]3[C@H](CCCC)C(=O)N2N1C(=O)NCc1ccccc1	none (no result: RBBP9 inhibitor, ABHD5-PLIN5 inh)
COC(=O)c1ccc2nc(-c3ccc(OC)c(OC)c3)c(Cc3ccsc3)n2c1	none (no result: RBBP9 inhibitor)
O=C1NC(=S)S/C1=C\C=C\c1ccc([N+](=O)[O-])o1	LEDGF integ inh 81, PRMT1 inh 43, UHRF1 MBD2 ctr 94, MBD2 inh 74 | PRMT1 inh conf 28 | UHRF1 DNA bind 90 | MBD2 confirm 47
C[C@H](CO)N1C[C@H](C)[C@@H](CN(C)C(=O)Nc2cccc(F)c2)OCc2cn(nn2)CCCC1=O	none (no result: RBBP9 inhibitor, ABHD5-PLIN5 inh)
Cc1cc(N2CCNC[C@@H]2C)ccc1N1CCN(Cc2ccccc2)[C@H](C)C1	none (no result: RBBP9 inhibitor, ABHD5-PLIN5 inh)
COc1ccc(CNS(=O)(=O)/C=C/c2ccccc2CNC(=O)OC(C)(C)C)cc1	none (no result: RBBP9 inhibitor, ABHD5-PLIN5 inh)
O=C(NCc1ccco1)c1cccnc1-c1nc2ccccc2s1	PRMT1 inh 42 | PRMT1 inh conf 46
CCN(CC)CCN1C(=O)c2cccc3cc(N)cc(c23)C1=O	PRMT1 inh 25, MBD2 inh 14 | PRMT1 inh conf 22 | UHRF1 DNA bind inactive | MBD2 confirm inactive
O=C(/C=C/c1ccco1)NCc1ccc(F)cc1	PRMT1 inh 38 | PRMT1 inh conf inactive
O=C(CCN1CCOCC1)c1ccc(N2CCCCC2)cc1	PRMT1 inh 28 (no result: RBBP9 inhibitor) | PRMT1 inh conf inactive
CC(=O)OC(=C(OC(C)=O)c1ccccc1)c1ccccc1	none (no result: RBBP9 inhibitor)
O=c1c2ccc(F)cc2sn1-c1ccccc1	PRMT1 inh 80, ABHD5-PLIN5 inh 72, UHRF1 MBD2 ctr 88 (no result: RBBP9 inhibitor) | PRMT1 inh conf 94
O=C(CSC1=NCCN1)Nc1cccc([N+](=O)[O-])c1	PRMT1 inh 34 | PRMT1 inh conf inactive
C=CCc1cccc2cc(C(=O)NNC(=O)c3ccncc3)c(=O)oc12	PRMT1 inh 27 | PRMT1 inh conf 26
COc1ccc(C(=O)CSc2nnc(-c3cccnc3)n2-c2ccc(C)cc2)cc1	none (no result: RBBP9 inhibitor, ABHD5-PLIN5 inh)
Cc1ccc(C(=O)CC(=O)c2ccccc2)cc1	none (no result: RBBP9 inhibitor)
COc1ccccc1NC(=O)CSc1nccc(-c2ccco2)n1	PRMT1 inh 32 (no result: RBBP9 inhibitor) | PRMT1 inh conf inactive
COc1cccc2c1C(=O)c1c(O)c3c(c(O)c1C2=O)CC(O)(C(=O)CO)CC3OC1CC(N(C)C)C(O)C(C)O1 (stereo not drawn)	PRMT1 inh 193, UHRF1 MBD2 ctr 97, MBD2 inh 113 (no result: RBBP9 inhibitor) | PRMT1 inh conf 148 | UHRF1 DNA bind 99 | MBD2 confirm 111
COC(=O)[C@@H](C)NC(=O)C(Cc1ccc2c(c1)OCO2)NC(C)=O (stereo partly drawn)	none (no result: RBBP9 inhibitor, ABHD5-PLIN5 inh)
CC(=O)N1C[C@@H](CO)[C@@H](N(C)C(=O)Nc2cccc3ccccc23)C[C@H]1c1ccccc1	none (no result: RBBP9 inhibitor, ABHD5-PLIN5 inh)
COc1ccc(-c2cc(-c3ccco3)[nH]c(=O)c2C#N)cc1OC	PRMT1 inh 26.5 | PRMT1 inh conf 27.1
Cc1ccc(S(=O)(=O)NN=C2CC(C)(C)OC2(C)C)cc1	none (no result: RBBP9 inhibitor)
CCN=C1SC(C(=O)NCCc2ccccc2)CC(=O)N1CC (stereo not drawn)	PRMT1 inh 39 | PRMT1 inh conf inactive
NC(=O)c1ccc(NC(=O)COC(=O)/C=C/c2ccc(Br)o2)cc1	LEDGF integ inh 22, PRMT1 inh 36, UHRF1 MBD2 ctr 53, MBD2 inh 27 (no result: RBBP9 inhibitor) | PRMT1 inh conf inactive | UHRF1 DNA bind 34 | MBD2 confirm 22
COc1ccc(C(=O)Nc2cc(C(=O)c3ccccc3)c(C)oc2=O)cc1	PRMT1 inh 57, ABHD5-PLIN5 inh 37 | PRMT1 inh conf inactive
O=C(CSc1ccc(-c2ccco2)nn1)NCc1ccccc1	PRMT1 inh 41 | PRMT1 inh conf inactive
COc1cccc2c1C(=O)c1c(O)c3c(c(O)c1C2=O)C[C@@](O)(C(C)=O)C[C@@H]3O[C@H]1C[C@H](N)[C@H](O)[C@H](C)O1	PRMT1 inh 163, RBBP9 inhibitor 27, UHRF1 MBD2 ctr 91, MBD2 inh 107 | PRMT1 inh conf 169 | UHRF1 DNA bind 98 | MBD2 confirm 110
COC(=O)C1CN(Cc2ccccc2)CCS(=O)(=O)N1Cc1cn(Cc2cccc(Cl)c2)nn1 (stereo not drawn)	none (no result: RBBP9 inhibitor, ABHD5-PLIN5 inh)
COc1ccccc1NC(=O)OC1CCC12CCCCC2 (stereo not drawn)	none (no result: RBBP9 inhibitor, ABHD5-PLIN5 inh)
Cc1c(Cc2ccc3c(c2)OCO3)sc(NC(=O)C2CC2)c1C(N)=O	PRMT1 inh 30 | PRMT1 inh conf inactive
O=C(CSc1ccccn1)N1CCN(c2cccc(Cl)c2)CC1	PRMT1 inh 47 | PRMT1 inh conf 53
COC(=O)[C@]12C[C@H](CC(=O)N3CCCC3)C(=O)N(CCC3=CCCCC3)C1=C[C@H](C(C)C)O[C@@H]2C1CC1	none (no result: RBBP9 inhibitor, ABHD5-PLIN5 inh)
COc1ccccc1NC(=O)CSC1=NCCN1	PRMT1 inh 31 | PRMT1 inh conf inactive
